Experimental data reported in article PMC4051287 (Molecular cancer therapeutics, 2014).
Square brackets hold non-standard residues; d marks the D form. Peptide text beside a SMILES is read from it. * marks the point of attachment. Dolaproine = CO[C@@H]([C@@H]1CCCN1)[C@@H](C)C(=O)O; Dil = CC[C@H](C)[C@H](NC)[C@@H](CC(=O)O)OC; X1 = C[C@@H](N*)[C@@H](O)c1ccccc1; NMeV = CN[C@H](C(=O)O)C(C)C

Tests used:
[1] = tested on: Py230 tumors; experiment: Therapeutic study, Py230 syngeneic tumors; type: in vivo, mice
Method in brief: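 Tumors reach 5–7 mm diameter in 5–6 weeks. Test compound (MMAE conjugate) dosed at 0.2mg/kg MMAE, ~6.5 nanomoles of conjugate. Free MMAE and controls run alongside. Tumor volume followed.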

[2] = cited from earlier work

CC[C@H](C)[C@@H]([C@@H](CC(=O)N1CCC[C@H]1[C@H](OC)[C@@H](C)C(=O)N[C@H](C)[C@@H](O)c1ccccc1)OC)N(C)C(=O)[C@@H](NC(=O)[C@@H](NC)C(C)C)C(C)C [MMAE, Monomethylauristatin E] (H-[NMeV]V[Dil][Dolaproine]-X1)
final tumor mass, dose finding ([1]; Py230, MMAE at concentrations up to 0.6mg/kg): Only the tumors treated at the highest dose had a reduction in final mass | effect on tumor growth ([1]; Py230, immunocompetent mice, 0.2mg/kg MMAE): no impact on tumor growth | maximum tolerated dose [2]: 0.5 to 1.0 mg/kg
